OX1R antag-1 – OX1R (human) antagonism. O43613. 1.8% of 330,000 active. inhibition, % at 6.6 µM. OX1R-expressing cells, FRET antagonist read-out; in the data active = inhibition mostly above about 38%, no sharp cut-off; inactive = mostly below about 40%;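 note: 0% = agonist challenge alone and 100% = reference antagonist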
OX1R antag-2 – human HCRTR1 antagonism; O43613; CHO/OX1R cells, Fluo-8 calcium fluorescence, orexin A; inhibition, % at 5 µM; 0.43% of 330,000 active;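 active = inhibition above its plate's threshold, mean inhibition of all tested compounds on the plate plus 3 SD, cut at about 37% in these data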;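 note: 0% = orexin A challenge wells and 100% = SB-334867-A antagonist wells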
CHO parental Ca – signal in parental CHO cells, OX1R antagonist counter-screen. parental CHO-K1, ATP-induced calcium, Fluo-8 fluorescence. inhibition, % at 5.6 µM. 0.63% of 330,000 active. AID 463079;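 active = inhibition above that plate's mean sample inhibition plus 3 SD, cut at about 26% in these data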;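 note: 0% = ATP-challenged DMSO wells and 100% = DMSO wells without ATP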
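material = parental CHO cells | also added = ATP as calcium-mobilizing challenge | dosing = single point at 5.6 µM | detection = intracellular calcium via Fluo-8 no-wash fluorescent dye | read-out = % inhibition | benchmarks = low control ATP plus DMSO, high control DMSO only | repeats = one well per compound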
GalR3 antag – human GalR3 antagonism; O60755; HEK293 GalR3-CNG cAMP membrane potential fluorescence; galR3 body fused to GalR1 C-terminus; inhibition, % at 3 µM; 0.44% of 360,000 active;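 active = inhibition above the screen-wide average plus 3 SD, cut at about 13% in these data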;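 note: forskolin and galanin both at EC90 stimulate the cells; cAMP rise reported by CNG channel membrane potential dye signal; 0% = forskolin plus galanin with DMSO and 100% = forskolin alone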
Target sequence (O60755 1-299 limits assumed): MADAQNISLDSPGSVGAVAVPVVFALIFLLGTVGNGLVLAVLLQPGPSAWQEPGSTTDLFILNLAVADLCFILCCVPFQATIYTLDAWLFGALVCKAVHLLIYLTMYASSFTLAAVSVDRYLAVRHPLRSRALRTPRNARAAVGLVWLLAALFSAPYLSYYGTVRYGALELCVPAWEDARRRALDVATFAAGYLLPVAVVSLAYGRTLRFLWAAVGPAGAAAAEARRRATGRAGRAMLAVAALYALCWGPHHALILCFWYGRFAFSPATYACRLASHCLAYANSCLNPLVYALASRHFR
GPR7 antag – blocks human GPR7 receptor signaling. GPR7-expressing cells, fluorescence antagonist assay. inhibition, % at 4.4 µM. 1.1% of 290,000 active. AID 1861; in the data active = inhibition above about 16%, passing the limit was not always enough;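 note: cells stimulated with the agonist NPW; 0% = agonist with vehicle and 100% = vehicle without agonist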
Target sequence (P48145 whole entry, looked up): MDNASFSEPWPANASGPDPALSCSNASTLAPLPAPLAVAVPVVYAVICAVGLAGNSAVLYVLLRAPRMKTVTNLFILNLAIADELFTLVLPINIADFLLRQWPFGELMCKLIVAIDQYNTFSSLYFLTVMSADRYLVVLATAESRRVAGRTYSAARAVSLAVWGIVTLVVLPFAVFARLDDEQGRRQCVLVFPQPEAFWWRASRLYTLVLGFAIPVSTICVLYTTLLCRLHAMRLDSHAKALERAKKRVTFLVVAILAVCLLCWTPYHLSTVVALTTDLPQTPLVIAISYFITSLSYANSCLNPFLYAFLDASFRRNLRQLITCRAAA
The depositor's hits bear a star; . = no result given. Shown are actives, neighbours in structure and some others; about 3.1% of the full set was active somewhere.

SMILES	OX1R antag-1	OX1R antag-2	CHO parental Ca	GalR3 antag	GPR7 antag
COC(=O)[C@]12C[C@H](CC(=O)NCc3ccc(C)o3)C(=O)N(Cc3ccccc3)C1=C[C@H](C(C)(C)C)O[C@@H]2C	.	.	.	-2	.
COc1ccc(OC)c(/C=C2/Sc3ccccc3C2=O)c1	15	57*	37*	-7	-3
OCCN=c1cc(-c2ccccc2)oc2ccc(Cl)cc12	47*	-38	-17	.	3
O=C1NC(=O)/C(=C\c2ccc(Br)o2)S1	38*	-21	-5	-4	-3
O=C(/C=C/c1ccccc1[N+](=O)[O-])NCc1cccnc1	61*	-12	-4	-8	-2
Cn1cccc([N+](=O)[O-])c1=O	.	.	.	-3	.
CC(=O)NC1=C(N(C)C2CCS(=O)(=O)C2)C(=O)c2ccccc2C1=O (centres undefined)	70*	-9	-8	-2	-6
CC(=O)N1CCN(C(C(=O)Nc2c(C)cccc2C)c2cccc(F)c2)CC1 (centres undefined)	.	.	.	-7	.
Cc1onc(-c2ccccc2Cl)c1C(=O)N1CCCc2ccccc21	35*	-16	-19	-3	-5
COCCCNC(=S)N1CCN(C(=O)C(=O)Nc2ccc(C(=O)OC)cc2)CC1	1	2	-1	4	-9
O=[N+]([O-])c1cc(Cl)cc(/C=N/NC(=S)Nc2ccc(S(=O)(=O)N3CCOCC3)cc2)c1O	75*	-12	-3	4	-12
CN(C)P(=O)(Nc1cccc2ccccc12)Nc1cccc2ccccc12	59*	32	-8	-10	.
O=C(Nc1ccc(F)c(Cl)c1)Nc1nnc([C@H]2C[C@H](O)[C@@H](CO)O2)s1	.	.	.	-7	.
O=C1NC[C@H](CCCCN2CCN(CCC3CCCCC3)C(=O)C2=O)N(CCC2CCCCC2)C1=O	.	.	.	-3	.
CCOc1ccccc1CNC(=O)c1cc2oc3ccccc3c2n1C	15	0	-31	-4	8
O=C1C=C(c2cccc3c2Oc2ccccc2S3)C[C@@H](c2ccc3c(c2)OCO3)C1	.	.	.	-3	.
O=C(CCN1C(=O)/C(=C/c2ccccc2Cl)SC1=S)Nc1ccccn1	65*	-40	-13	1	-40
COc1ccc(OCC(=O)Nc2ccc(S(=O)(=O)N3CCOCC3)cc2)cc1	-9	3	-12	0	-9
O=C(Nc1ccccc1SC(=O)c1ccccc1)c1ccccc1	.	.	.	-5	.
Cc1c(C(=O)OCC(=O)Nc2cccc(S(N)(=O)=O)c2)oc2c1ccc1ccccc12	48*	27	2	-6	0
CC(C)NC(=O)C1CCCN(S(=O)(=O)c2cccs2)C1 (centres undefined)	23	-13	-2	-1	2
Cc1cn([C@H]2C[C@H](O)[C@@H](CNC=O)O2)c(=O)[nH]c1=O	.	.	.	-4	.
CCOc1ccc(NS(=O)(=O)c2ccc(C(=O)N3CCCC(C)C3)cc2)cc1 (centres undefined)	17	36*	52*	-4	.
O=S(=O)(Nc1ccncc1Cl)c1cc(Cl)ccc1Cl	37	-11	10	-1	20*
CCOC(=O)C1CCCN(C(=O)c2cc(C)n(C(C)(C)C)n2)CC1 (centres undefined)	.	.	.	-1	.
SMILES	OX1R antag-1	OX1R antag-2	CHO parental Ca	GalR3 antag	GPR7 antag
COc1ccc(CCn2c(C)cc(C(=O)CSc3nc(N)cc(=O)[nH]3)c2C)cc1	20	6	15	-3	-15
O=C(N/N=C/c1ccco1)c1cc(C2CC2)[nH]n1	2	5	-10	-6	-13
Cc1ccc(/C=N/NC(=O)c2nnn(-c3nonc3N)c2-c2ccc3c(c2)OCO3)s1	43*	-5	-2	-8	-10
Cc1ccc(S(=O)(=O)N2CCN(c3ccnc4cc(Cl)ccc34)CC2)cc1	31	53*	56*	-7	14
COCCNC(=O)CN(c1cc(C(F)(F)F)ccc1Cl)S(C)(=O)=O	21	-4	-6	-4	19*
COc1cccc(-c2nn(C)c3sc(C(=O)NCc4ccc(C)o4)cc23)c1	72*	-25	-22	-3	-14
O=C(Nc1cc(Cl)ccc1O)c1snnc1-c1ccccc1	46*	45	30	-6	-5
Cc1nn(-c2ccccc2)c(N)c1N=Nc1cccnc1	54*	-20	-10	5	0
CNS(=O)(=O)c1cc(S(=O)(=O)NC)c2cccc3c2c1NC3=O	66*	-5	7	-2	-8
Cc1cc(C)n2nc(CNS(=O)(=O)c3ccc([N+](=O)[O-])cc3)nc2n1	51*	5	9	1	2
CC1CCC(NC(=O)C2c3ccccc3C(=O)N2Cc2cccs2)CC1 (centres undefined)	3	-17	-12	-15	11
COc1cc2[nH]c(=O)n3nc(-c4ccccc4)nc3c2cc1OC	37*	1	-8	.	3
COc1cc(N=C2C(=O)N3c4c(cccc42)C(C)=CC3(C)C)cc(OC)c1	6	-20	-15	-1	16
Cc1nnc(Sc2cc(NCCO)c([N+](=O)[O-])c3nonc23)s1	.	.	.	7	-1
C[C@H](CO)N1C[C@H](C)[C@@H](CN(C)C(=O)Nc2ccc3c(c2)OCO3)OCc2cn(nn2)CCCC1=O	.	.	.	-1	.
Cc1ccc(NC(=O)COC(=O)Cn2cnc3ccccc32)c([N+](=O)[O-])c1	74*	20	38*	-4	-13
CCOC(=O)N1CCN(C(=O)c2cc(COc3ccc4ncccc4c3)on2)CC1	12	22	28*	-7	-2
CCOC(=O)c1nc(C)n(-c2ccc([N+](=O)[O-])cc2)n1	49*	-32	3	1	-1
CC(C)N(CCCNC(=O)Cn1c(=O)c2cccn2c2ccccc21)Cc1ccccc1	66*	28	-21	-4	-8
CC(=O)c1ccc(NC(=O)Nc2ccc([N+](=O)[O-])cc2)cc1	29	17	35*	-6	-3
COc1ccc(N(CC(=O)NCCSc2ccccn2)S(=O)(=O)c2ccccc2)c(OC)c1	46*	-6	-27	-4	-12
O=S(=O)(NC1CCCCC1)c1cccc2nsnc12	16	-10	-11	0	0
COc1ccccc1CC(Cc1nc2ccccc2[nH]1)c1nc2ccccc2[nH]1 (centres undefined)	-16	-17	-27	-6	15
O=C1N=c2ccc(Br)cc2=C1c1sc(=O)[nH]c1O	42*	-21	3	.	9
O=C1c2[nH]nc(-c3ccccc3)c2C(c2cccc(C(F)(F)F)c2)N1c1ccccc1 (centres undefined)	.	.	.	-8	.
CCN1CCN(C2=C(NS(=O)(=O)c3ccc(C)cc3)C(=O)c3ccccc3C2=O)CC1	61*	-8	-11	-8	-5

High-throughput results (PubChem BioAssay)
